In article PMC3458512 (Organic & biomolecular chemistry, 2012):

Key:
[1] = biological target: T. cruzi farnesyl pyrophosphate synthase (TcFPPS) (Trypanosoma cruzi, UniProt Q8WS26); assay: TcFPPS enzymatic activity inhibition assay; format: biochemical; conditions: read-out: IC50 TcFPPS; recombinant enzyme
[2] = biological target: T. gondii farnesyl pyrophosphate synthase (TgFPPS) (Toxoplasma gondii, UniProt Q197X6); format: biochemical; conditions: read-out: IC50 TgFPPS
[3] = system: T. gondii tachyzoites; assay: T. gondii tachyzoites growth assay; format: cell-based, Toxoplasma gondii; conditions: read-out: IC50 T. gondii tachyzoites; growth inhibition of tachyzoites
[4] = system: T. cruzi amastigotes; assay: T. cruzi amastigotes assay; format: cell-based, Trypanosoma cruzi
In short: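 Vero cells gamma-irradiated (2,000 Rads), seeded at 3.4 × 10^4/well in RPMI + 10% FBS, overnight at 35 °C, 7% CO2. Infected 5 h with 3.4 × 10^5 tdTomato-expressing CL-strain trypomastigotes/well, washed, then serial test compound dilutions in quadruplicate. Controls were uninfected, drug-only and untreated-infected wells, plus benznidazole reference at 3.5 and 1.5 μM. Fluorescence read day 3 post-infection; IC50 by non-linear regression.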

[5] = system: T. cruzi; conditions: in vivo; cited from earlier work

Row | SMILES | IC50 [1] [nM] | IC50 [2] [nM] | IC50 [3] [nM] | growth inhibition of T. cruzi intracellular amastigotes ([4]; at 10 μM) [% at 10 μM] | survival of T. cruzi-infected mice [5] | IC50 ([4]; Trypanosoma cruzi, Vero, 72 h, read-out: IC50 T. cruzi amastigotes) [nM]
1 | O=P(O)(O)C(F)P(=O)(O)O [Compound 35, 1-(Fluoromethylene)-1,1-bisphosphonic acid] | > 1000 | > 10000 | > 10000 |  |  | 
2 | CC(F)(P(=O)(O)O)P(=O)(O)O [Compound 36, 1-(Fluoroethylidene)-1,1-bisphosphonic acid] | > 1000 | > 10000 | > 10000 |  |  | 
3 | CCC(F)(P(=O)(O)O)P(=O)(O)O [Compound 37, 1-(Fluoro-n-propylidene)-1,1-bisphosphophonic acid] | > 1000 | > 10000 | > 10000 |  |  | 
4 | CCCC(F)(P(=O)(O)O)P(=O)(O)O [Compound 38, 1-(Fluoro-n-butylidene)-1,1-bisphosphonic acid] | > 1000 | > 10000 | > 10000 |  |  | 
5 | CCCCC(F)(P(=O)(O)O)P(=O)(O)O [Compound 39, 1-(Fluoro-n-pentylidene)-1,1-bisphosphonic] | > 1000 | 3420 ± 1670 | > 10000 |  |  | 
6 | CCCCCC(F)(P(=O)(O)O)P(=O)(O)O [Compound 40, 1-(Fluoro-n-hexylidene)-1,1-bisphosphonic acid] | > 1000 | 160 ± 78 | > 10000 |  |  | 
7 | CCCCCCC(F)(P(=O)(O)O)P(=O)(O)O [Compound 41, 1-(Fluoro-n-heptylidene)-1,1-bisphosphonic acid] | > 1000 | 241 ± 120 | > 10000 |  |  | 
8 | CCCCCCCC(F)(P(=O)(O)O)P(=O)(O)O [Compound 42, 1-(Fluoro-n-octylidene)-1,1-bisphosphonic acid] | > 1000 | 616 ± 259 | > 10000 |  |  | 
9 | CCCCCCCCC(F)(P(=O)(O)O)P(=O)(O)O [Compound 43, 1-(Fluoro-n-nonylidene)-1,1-bisphosphonic acid] | > 1000 | 35 ± 19 | 2670 | 13 |  | 
10 | CCCCCCCCCC(F)(P(=O)(O)O)P(=O)(O)O [Compound 44, 1-(Fluoro-n-decylidene)-1,1-bisphosphonic acid] | > 1000 | 60 ± 6 | > 10000 |  |  | 
11 | O=P(O)(O)C(O)(Cc1cccnc1)P(=O)(O)O [Risedronate, risedronate] |  |  |  |  | significantly increase survival | 
12 | O=C(Cn1ccnc1[N+](=O)[O-])NCc1ccccc1 [benznidazole, reference compound] |  |  |  |  |  | 2770 ± 488
